Assay outcomes as filed in PubChem.
CSN inh – blocks human CSN-mediated cullin deneddylation. Q92905. Purified CSN, SCF-Nedd8-OG deneddylation, fluorescence polarization. inhibition, % at 12.5 µM. 0.38% of 360,000 active. AID 651999;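 active means pattern-corrected inhibition above about 35%, with an unprinted fluorescence ratio check between 0.5 and 1.5, limit read from the data, passing the limit was not always enough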;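 further: 0% = enzyme with substrate and 100% = substrate without enzyme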
Target sequence (Q92905 whole entry, looked up, one chain of several): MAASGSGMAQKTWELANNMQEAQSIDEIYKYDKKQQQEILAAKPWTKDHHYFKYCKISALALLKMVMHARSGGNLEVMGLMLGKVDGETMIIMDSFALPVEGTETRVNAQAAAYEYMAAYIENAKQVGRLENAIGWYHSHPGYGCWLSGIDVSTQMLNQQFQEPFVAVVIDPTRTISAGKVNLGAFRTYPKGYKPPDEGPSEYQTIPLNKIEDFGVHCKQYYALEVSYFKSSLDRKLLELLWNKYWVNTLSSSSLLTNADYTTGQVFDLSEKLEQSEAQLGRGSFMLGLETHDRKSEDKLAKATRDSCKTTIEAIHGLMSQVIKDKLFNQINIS
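Schedule: reaction 90 min, room temperature / Assay system: HEK293T-derived human Csn5 enzyme / Input: Csn5 at 0.24 nM final / Measure: inhibition of Csn5 cleavage, % / Control set: substrate-only high control, full reaction low control / Technique: fluorescence polarization of the substrate / Buffer or medium: Tris/NaCl/DTT buffer, pH 7.5 / Reagent: SCFSkp2-Nedd8OG substrate at 10 nM final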
HNF4A DNA FP – change in binding of human HNF4 alpha to DNA; activity change, % at 10 µM; 0.3% of 360,000 active; AID 1224865; HNF4a-FITC DNA binding, fluorescence polarization, 1 h; P41235; in the data active means activity change above about 30%, passing the limit was not always enough
Myeloid diff 2 – myeloid differentiation induction | ER-HoxA9 myeloid progenitors, lysozyme-GFP differentiation, flow cytometry | calls only at 10 µM | 1% of 360,000 active;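 active means normalized GFP-positive differentiation at or above the plate's own cutoff, the solvent-only control mean plus 3 SD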;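 further: cells exposed to compound for four days before flow analysis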
TPT1 inhibitor – inhibitors of Candida albicans tRNA 2'-phosphotransferase TPT1 | recombinant caTPT1, FP RNA substrate dephosphorylation | AID 1962 | inhibition, % at 5 µM | 0.81% of 300,000 active;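 active means inhibition above the mean of all tested compounds plus 3 SD, set per screening campaign, cut at about 24% in these data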;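 further: plate controls were DMSO alone for no effect and ferristatin control at 100 nM for full effect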
Rpn11 block – Rpn11 (human) deubiquitinase inhibition; O00487; human 26S proteasome, Ub4-pepOG fluorescence polarization; 20S core pre-blocked with epoxomicin; inhibition, % at 20 µM; 0.59% of 360,000 active; AID 588493;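 active means inhibition at 20 µM, scaled to each plate's controls, above about 33%, limit read from the data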
* = called active by the depositor; i = inactive; u = inconclusive; x = no result shown; + = active, no number. In the library only some 2.3% were active in any assay of this set; here they are far more common.

SMILES	CSN inh	HNF4A DNA FP	Myeloid diff 2	TPT1 inhibitor	Rpn11 block
CCOC(=O)C1=C(c2ccccc2)N=c2s/c(=C\c3ccco3)c(=O)n2C1c1cccs1 (stereo unspecified)	38*	-2	i	21	20
C=CCSc1nc2c(c(=O)[nH]c(=O)n2C)n1C(C)C	-1	1	i	-1	-5
CC(C)(C)OC(=O)NCc1ccc(NC(=O)c2nc[nH]c2C(=O)NCCCCCCNC(=O)c2[nH]cnc2C(=O)Nc2ccc(CNC(=O)OC(C)(C)C)cc2)cc1	17	46*	i	x	7
CC(=O)c1ccc(OCc2nnn(CC(=O)O)c2-c2ccccc2)cc1	6	-2	i	x	-8
NC(=O)c1c(NC(=O)CSc2nnc(-c3ccco3)n2-c2ccccc2)sc2c1CCC2	36*	-13	i	13	4
Fc1ccc2c(c1)C(c1ccc(N3CCOCC3)cc1)=NNC(c1cccs1)=N2	9	15	i	-3	82*
COc1ccc(N)cc1-n1c(C)ccc1C	4	0	+	0	-2
O=C1C(Br)=C(c2ccccc2)C(c2ccccc2)=C1c1ccccc1	4	-2	u	x	10
C[C@H]1CN([C@@H](C)CO)C(=O)CCCn2nncc2CO[C@H]1CN(C)C(=O)Nc1cccc(Oc2ccccn2)c1	-4	-2	i	x	-5
COCCNC(=O)C1(C)CCN(C(=O)c2ccc(C(F)(F)F)nc2C)C1 (stereo unspecified)	8	2	i	x	-5
N#C/C(=C\c1cccc(OCC(=O)O)c1)c1nc2ccccc2[nH]1	5	1	i	2	-3
Cc1ccc(S(=O)(=O)c2nc(S(C)(=O)=O)sc2N2CCCCCC2)cc1	-4	5	i	2	-3
O=C(CN1CCN(c2ccc(F)cc2)CC1)c1ccc(O)cc1O	-6	-3	+	-17	-2
CC(=O)OCCc1c2ccccc2c(CCCN(C)C)c2ccccc12	71*	132*	i	-2	11
Cc1cc(C)nc(SC2=CS(=O)(=O)c3ccccc32)n1	1	1	+	1	0
COCCNC(=O)c1cc(-c2ccc(-c3ccccc3)cc2)nc2ccccc12	-3	2	+	0	-2
O=C(Nc1ccc(F)cc1)c1ccc(C(=O)N2CCCC(O)C2)cc1 (stereo unspecified)	101	6	i	-4	-7
CN1CC(=O)N(CC(=O)Nc2cccc3ccccc23)C1=O	-3	0	i	x	2
COC(=O)c1cc2c(cc1NC(=O)CSCCc1ccccn1)OCO2	0	-1	+	-15	-7
COC(=O)C1=C(C)NC2=C(C(=O)CC(c3cccs3)C2)C1c1ccsc1 (stereo unspecified)	3	0	i	-1	2
O=C(Cn1ncc2c(=O)oc3ccccc3c21)N1CCCN(Cc2ccccc2F)C1	2	2	+	2	1
COc1ccc(-c2c(C(=O)c3ccc(Br)cc3)[nH]c(N)c2C(=O)c2ccccc2)cc1OC	-1	-2	+	x	x
O=C1CCC/C(=N/NC(=O)c2cc(NS(=O)(=O)c3cccs3)cc(NS(=O)(=O)c3cccs3)c2)C1	5	8	i	11	29
Cc1cc(/C=N\NC(=O)CC(=O)NC2CCCCC2)c(C)n1-c1ccc(Cl)c(Cl)c1	6	0	+	-2	12
Cc1ccc(CN2CCC(C)(Oc3ccc(Cl)cc3)C2)cc1 (stereo unspecified)	4	4	i	x	-2
SMILES	CSN inh	HNF4A DNA FP	Myeloid diff 2	TPT1 inhibitor	Rpn11 block
O=C(Nc1ncccn1)c1ccc([N+](=O)[O-])o1	64*	78*	i	6	x
Cc1c(NC(=O)c2cccc(NC(=O)Cc3ccc(F)cc3)c2)c(=O)n(-c2ccccc2)n1C	-3	2	i	x	-2
c1cn2c(NC3CCCCC3)c(-c3ccc(SC4CCCCC4)cc3)nc2cn1	12	5	i	2	33
O=C(CCCCCN1C(=O)c2ccccc2C1=O)Oc1ccc2c3c(c(=O)oc2c1)CCC3	-3	-1	i	-2	1
NNC(=O)c1[nH]c2ccc(Br)cc2c1-c1ccccc1	-2	3	+	-4	4
COc1ccc(-n2c(N)c(C(=O)NCc3ccco3)c3nc4ccccc4nc32)cc1	9	7	u	8	16
O=c1[nH]c(/C=C/c2ccc(Br)cc2)nc2ccccc12	0	3	i	-2	-8
CC(=O)NCCNc1nc2cc(-c3ccsc3)sc2c(=O)n1C	4	6	i	x	-2
CC(=O)CC(c1ccccc1)S(=O)(=O)c1ccc([N+](=O)[O-])cc1 (stereo unspecified)	2	-2	+	1	3
CCCCOCCCn1c(-c2ccco2)nc2nc3ccccc3nc21	20	14	+	12	30
COc1ccc(NC(=O)c2csc(Cc3ccc(Cl)cc3)n2)cc1	12	-1	i	-1	2
CN1CCN(c2ccccc2NC(=O)c2cc3ccccc3o2)CC1	3	1	+	-2	20
COc1cc(S(=O)(=O)n2ccc(C)n2)ccc1Cl	0	1	i	-1	-1
Cc1cc(NC2C3CC4CC(C3)CC2C4)n2nnnc2n1 (stereo unspecified)	4	4	i	-2	3
O=c1[nH]c(=O)n([C@H]2C[C@H](O)[C@@H](CO)O2)cc1I	-1	1	i	-4	-3
COc1ccc(NC(=S)N(CCN(C)C)C(C)c2ccncc2)cc1Cl (stereo unspecified)	3	44*	i	0	-6
COc1cc(NC(=O)c2sc3ncn(CC(=O)N4CCCCC4)c(=O)c3c2C)cc(OC)c1OC	2	4	i	-5	-3
Cc1cc(N)ccc1-n1nc2ccccc2n1	-1	-4	+	-2	-9
COc1ccc(C2C(C#N)=C(C)NC3=C2C(=O)CC(C)(C)C3)cc1 (stereo unspecified)	102*	1	i	-7	-2
Nc1c(C(=O)NCc2ccccc2)c2nc3ccccc3nc2n1-c1ccc2c(c1)OCO2	3	6	+	-4	-2
COc1ccc(NC(=O)COC(=O)CCC(=O)c2cccs2)cc1OC	-2	1	i	x	-3
Cc1cc(Cl)c(OCCCn2cncn2)c(Br)c1	4	1	i	-1	0
O=C1N=C(N2CCN(c3ccccc3)CC2)S/C1=C/c1cccs1	3	1	i	-2	-3
CC(C)Cc1nnc(NC(=O)C2CCCN(C(=O)c3ccc(Cl)cc3)C2)s1 (stereo unspecified)	5	-6	i	x	11
COc1ccccc1N1CCN(C(=O)c2ccc(Cl)c(S(=O)(=O)NCc3ccco3)c2)CC1	0	-2	+	0	0
